PG9 Ab binder: PG9 antibody binding by small molecule; TR-FRET gp120-PG9 antibody binding; inhibition, % at 6.7 µM; 360,000 compounds, 0.43% hits; AID 624416; in the data active = inhibition above about 8.5%
NR2E3 ag-1: NR2E3 (human) agonism | inhibition of corepressor binding, % at 4.78 µM | GST-NR2E3/biotin-RetCOR TR-FRET, 1536-well | 320,000 compounds, 0.12% hits | Q9Y5X4;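 active = percent inhibition above the cutoff of mean plus 3 SD of all tested compounds, set per screening campaign, cut at about 20% in these data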;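 note: 0% = DMSO wells and 100% = biotin wells as full block of FRET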
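Test system: GST-NR2E3 and biotin-RetCOR proteins | Quantity: 1.35 nM GST-tagged NR2E3 final | Medium: Tris pH 7.5 | Also added: 7 nM biotin-RetCOR | Dosing: Compound at 4.8 µM, single dose | Timing: 5 h at 4 °C | Detection: Time-resolved FRET | Read-out basis: Percent inhibition | Benchmarks: Biotin wells as high control, 0.6% DMSO wells as low control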
Rev-erbA mod: modulates human Rev-erb alpha binding to DNA; activity, % at 10 µM; AID 1259318; 370,000 compounds, 0.79% hits; P20393; Rev-erbα–FITC-DNA binding, fluorescence polarization, 90 min;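 active = activity above about 14%, limit read from the data; passing the limit was not always enough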;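 note: 0% = DMSO wells with 35 nM protein and 100% = DMSO wells with 750 nM protein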
Target sequence (P20393 whole entry, looked up): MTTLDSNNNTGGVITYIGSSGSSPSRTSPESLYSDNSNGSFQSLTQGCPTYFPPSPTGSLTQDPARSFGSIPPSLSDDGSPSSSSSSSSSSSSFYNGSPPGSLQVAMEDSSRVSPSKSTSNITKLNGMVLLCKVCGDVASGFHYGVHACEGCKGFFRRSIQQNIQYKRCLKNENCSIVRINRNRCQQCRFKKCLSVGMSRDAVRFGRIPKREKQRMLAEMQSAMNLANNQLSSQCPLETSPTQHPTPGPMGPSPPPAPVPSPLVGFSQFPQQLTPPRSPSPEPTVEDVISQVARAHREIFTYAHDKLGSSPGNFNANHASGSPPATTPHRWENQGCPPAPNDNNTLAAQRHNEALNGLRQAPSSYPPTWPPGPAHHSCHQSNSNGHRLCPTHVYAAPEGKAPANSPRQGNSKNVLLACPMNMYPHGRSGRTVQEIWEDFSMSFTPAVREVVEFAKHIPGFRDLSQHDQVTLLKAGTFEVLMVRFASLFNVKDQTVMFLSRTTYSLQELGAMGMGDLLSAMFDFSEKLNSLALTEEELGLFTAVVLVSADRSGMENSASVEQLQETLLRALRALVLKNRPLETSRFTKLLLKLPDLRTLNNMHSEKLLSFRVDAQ
rCAG binder: binds r(CAG) RNA repeats; r(CAG) RNA repeat, TO-PRO-1 dye displacement fluorescence; inhibition, % at 3 µM; AID 651821; 370,000 compounds, 1.3% hits;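 active = inhibition above the plate cutoff, the mean of all test compounds on that plate plus 3 SD, cut at about 35% in these data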;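 note: 0% = DMSO alone and 100% = 100 µM mitoxantrone as full dye displacement; higher means more dye released from RNA so lower well fluorescence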
NR2E3 ag-2: human photoreceptor-specific nuclear receptor agonism; CHO-S Gal4-NCOR/VP16-NR2E3 two-hybrid, luciferase; Q9Y5X4; 360,000 compounds, 0.35% hits; inhibition of corepressor binding, % at 3.98 µM;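 active = inhibition above the mean of all tested compounds plus 3 SD, cut at about 70% in these data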;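 note: 0% = DMSO with NR2E3 transfected cells and 100% = cells lacking NR2E3 construct; higher means lower luciferase signal from less NR2E3 corepressor binding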
rCAG binder conf: r(CAG) RNA repeat binding, confirmation. inhibition, % at 3 µM. shares compounds with rCAG binder. AID 652065. 4,300 compounds, 70% hits. TO-PRO-1 dye displacement fluorescence;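 active = inhibition above a per-plate cutoff, the mean inhibition of sample wells plus 3 SD, cut at about 35% in these data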;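 note: loss of TO-PRO-1 fluorescence as compound displaces dye from 1x1 AA loop RNA; 0% = DMSO only wells and 100% = 100 µM mitoxantrone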
dCAG dye counter: disrupts DNA CAG TO-PRO-1 complex, flagging rCAG hits. d(CAG) DNA oligo TO-PRO-1 dye displacement, fluorescence. AID 652068. inhibition, % at 3 µM. 4,300 compounds, 94% hits. shares compounds with rCAG binder;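 active = inhibition above its plate's cutoff, the mean test-well inhibition plus 3 SD, cut at about 4.8% in these data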;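 note: 0% = DNA dye mix with DMSO and 100% = 100 µM mitoxantrone; hits displace the dye from DNA and so lower well fluorescence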
Numbers without * were called inactive; . = not tested or not shown. An excerpt weighted towards active compounds, which were near 2.6% of everything screened.

SMILES | PG9 Ab binder | NR2E3 ag-1 | Rev-erbA mod | rCAG binder | NR2E3 ag-2 | rCAG binder conf | dCAG dye counter
CCn1c(=O)cc(OCC(=O)N2CCCCCC2)c2ccccc21 | 1 | -1 | -3 | -2 | -3 | . | .
CCc1nc2c(OCc3ccc(OC(F)F)cc3)cccn2c1N(C)C(=O)c1cccs1 | -2 | . | -1 | 3 | 5 | . | .
Cc1cccc(C)c1NC(=O)CN(C)C(=O)c1cccc(S(=O)(=O)N2CCN(c3ccc(F)cc3)CC2)c1 | 1 | -1 | -5 | 10 | 11 | . | .
COc1ccccc1C(=O)NCCNc1nc2cc(C)cc(C)c2cc1C#N | 0 | 6 | 4 | -3 | 11 | . | .
Cc1cccc(S(=O)(=O)Nc2ccc(-c3nc4ccc(C)cc4s3)cc2)c1 | -1 | 1 | 3 | 37* | -122 | 40* | 15*
Cc1ccc(S(=O)(=O)N2CCOCC2)cc1C(=O)Nc1ccc(S(=O)(=O)Nc2nccs2)cc1 | 1 | 3 | -3 | 39* | -10 | 26 | 12*
COc1ccc(C)cc1Nc1nc(-c2c[nH]c3ccccc23)cs1 | -3 | 4 | -1 | 37* | -25 | 20 | 12*
Cc1cccc(Nc2nnc(SC/C(O)=C(\C#N)c3nc4ccccc4[nH]3)s2)c1C | 1 | -2 | -7 | 26 | 13 | . | .
Cc1cc(OCC(=O)OC(C)C(=O)NC2CC2)c(C(C)C)cc1Cl (stereo not given) | 5 | . | 0 | 0 | -23 | . | .
CCCS(=O)(=O)NC(=O)C1(C)CCCN(C(=O)c2ccc(OC)cc2OC)C1 (stereo not given) | -2 | . | 0 | 3 | -7 | . | .
COc1cc(/C=C/c2ccc3cccc([N+](=O)[O-])c3n2)ccc1OCC(=O)O | -2 | -4 | 0 | 48* | -13 | 47* | 13*
COc1ccccc1NS(=O)(=O)c1cc(N/C(=N/S(=O)(=O)c2ccccc2)c2ccc(F)cc2)ccc1Cl | 1 | . | 1 | 16 | -29 | . | .
O=C(O)CCn1cc(/C=C\C(=O)c2ccc(Cl)cc2)c(-c2cccc(Br)c2)n1 | -1 | 2 | 0 | 63* | 1 | 82* | 45*
Cc1ccc(/C=c2\s/c(=C(/C#N)C(=O)N3CCCC3)n(Cc3ccco3)c2=O)s1 | -3 | -2 | -1 | 35* | -23 | 12 | 10*
C[C@H](CO)N1C[C@H](C)[C@H](CN(C)C(=O)NC2CCCCC2)Oc2ncc(Br)cc2C1=O | 0 | . | 5 | 0 | -9 | . | .
Cc1ccc(C2CC(=O)N3CN(c4ccc(Br)cc4)CSC3=C2C#N)o1 (stereo not given) | -2 | 4 | -3 | 63* | -9 | 49* | 18*
COc1ccc(N2CCN(S(=O)(=O)c3ccc4c(c3)CC(C)N4C(=O)C3CC3)CC2)cc1 (stereo not given) | 2 | -2 | 7 | 0 | 2 | . | .
CCOC(=O)c1sc2nc(C)nc(NCc3ccc(F)cc3)c2c1C | 0 | 0 | 1 | 2 | 29 | . | .
CCCCc1cc2c(c(NC(C)=O)n1)c(=O)oc1ccccc12 | . | -2 | . | . | . | . | .
COc1cccc([C@@H]2CC=C(C(=O)O)[C@H](c3ccc(F)cc3)N2S(=O)(=O)c2ccc(C)cc2)c1 | 0 | 4 | -3 | 45* | 7 | 37* | 9.3*
CCc1nnc(NS(=O)(=O)c2ccc(NC(=O)c3ccc(S(=O)(=O)N(CC)CC)cc3)cc2)s1 | -1 | -2 | -5 | 76* | 0 | 67* | 29*
O=C(NCc1ccccc1)c1c(O)c2ccccc2[nH]c1=O | 1 | . | 11 | 2 | -16 | . | .
COC(=O)c1cc2ccc(OC)cc2c2cc(OC)c(OC)cc12 | -2 | . | 2 | 6 | -1 | . | .
O=C(N=Nc1c(O)[nH]c2ccccc12)c1cc(NS(=O)(=O)c2cccs2)cc(NS(=O)(=O)c2cccs2)c1 | -1 | 2 | 3 | 67* | -4 | 73* | 35*
Cc1ccc(NS(=O)(=O)c2ccc(NS(=O)(=O)c3cccs3)cc2)cc1 | -1 | -1 | 2 | 32 | -5 | . | .
SMILES | PG9 Ab binder | NR2E3 ag-1 | Rev-erbA mod | rCAG binder | NR2E3 ag-2 | rCAG binder conf | dCAG dye counter
CC(=O)Nc1ccc(S(=O)(=O)Nc2nc3ccccc3nc2N2CCc3ccccc3C2)cc1 | 0 | 6 | 3 | 49* | -52 | 60* | 25*
O=C(Nc1ccccc1C(=O)O)c1cccc(S(=O)(=O)Nc2ccc(Br)cc2)c1 | 2 | 6 | 4 | 80* | -15 | 58* | 21*
c1ccc(CN2CCCC3CC2c2ccccc23)cc1 (stereo not given) | 0 | . | -4 | 5 | . | . | .
O=C(O)c1ccc(NC(=S)NC(=O)c2cccc(COc3ccccc3)c2)cc1 | 0 | 0 | -4 | 48* | -94 | 49* | 16*
O=C(COc1ccccc1/C=C1\SC(=O)NC1=O)Nc1ccc(F)cc1 | 0 | 0 | 0 | 52* | -7 | 45* | 16*
Cc1cccc(C)c1NC(=O)CN1C(=O)S/C(=C\c2cccn2-c2cccc(C(=O)O)c2)C1=O | -1 | -3 | 1 | 10 | 1 | . | .
CCCc1nn2c(=O)c(C(c3cccc(Cl)c3)c3c(O)nc4sc(CCC)nn4c3=O)c(O)nc2s1 | 0 | -2 | -2 | 39* | -14 | 51* | 16*
COc1ccc(C(=O)NCC(=O)OCC(=O)N2CC(C)OC(C)C2)cc1OC (stereo not given) | 0 | . | -4 | 4 | 2 | . | .
Cc1ccc(S(=O)(=O)N2[C@@H](c3ccc(C(C)(C)C)cc3)C(C(=O)O)=CC[C@H]2c2ccc3c(c2)OCO3)cc1 | -1 | . | 1 | 83* | 47 | 82* | 46*
Cc1ccc(S(=O)(=O)N2[C@@H](c3ccccc3F)C(C(=O)O)=CC[C@H]2c2cccc(C)c2)cc1 | 1 | 5 | -2 | 26 | -13 | . | .
O=S(=O)(Nc1ccccc1)c1ccc(-c2cnc(C3CC3)o2)cc1 | 0 | 1 | -1 | 2 | 16 | . | .
O=C(NCCO)[C@H](Cc1ccccc1)NC1(C(=O)NCCN2CCOCC2)CCCCC1 | . | . | 5 | . | . | . | .
Cc1c(OC(C(=O)O)c2ccccc2)ccc2c(-c3ccccc3)cc(=O)oc12 (stereo not given) | 1 | 4 | -3 | 37* | 13 | 38* | 9.0*
Cc1c(Cl)cccc1NC(=O)CSc1sc2c(O)cc(=O)[nH]c2c1C#N | -1 | 2 | -1 | 39* | 7 | 16 | 5.8*
O=C(Nc1nnc([C@@H]2C[C@H](O)[C@@H](CO)O2)s1)NC1CCCCC1 | 1 | . | 1 | 4 | 9 | . | .
COc1c(Cl)cc(C(=O)Nc2cccnc2)cc1Cl | 1 | . | -9 | 2 | -15 | . | .
C[C@@H]1Cn2cnc(C(=O)N(C)Cc3ccccc3)c2C(=O)N1 | 1 | . | -1 | -1 | . | . | .
N#C/C(=C(/O)CN1CCN(c2ccccc2F)CC1)c1nc(-c2ccccc2)cs1 | -3 | 1 | 0 | 58* | 16 | 49* | 16*

Screens deposited in PubChem by several laboratories.
